In ChEMBL document CHEMBL3351848, “Novel insights into structure and function of factor XIIIa-inhibitor tridegin” (J Med Chem, 2014):
Calls of active or inactive are those of the source. The rule behind the calls is not given here. Residues, ends and D or L forms follow the SMILES beside them. *: point of attachment. X1 = O=C(c1ccccc1-c1c2ccc(=O)cc-2oc2cc(O)ccc12)*

How the values were obtained:
[1] = biological target: T1, Coagulation factor XIII A chain (Homo sapiens) (UniProt P00488); assay: Binding affinity to nonactivated recombinant F13A subunit (unknown origin) by microscale thermophoresis method
T1 sequence (whole entry): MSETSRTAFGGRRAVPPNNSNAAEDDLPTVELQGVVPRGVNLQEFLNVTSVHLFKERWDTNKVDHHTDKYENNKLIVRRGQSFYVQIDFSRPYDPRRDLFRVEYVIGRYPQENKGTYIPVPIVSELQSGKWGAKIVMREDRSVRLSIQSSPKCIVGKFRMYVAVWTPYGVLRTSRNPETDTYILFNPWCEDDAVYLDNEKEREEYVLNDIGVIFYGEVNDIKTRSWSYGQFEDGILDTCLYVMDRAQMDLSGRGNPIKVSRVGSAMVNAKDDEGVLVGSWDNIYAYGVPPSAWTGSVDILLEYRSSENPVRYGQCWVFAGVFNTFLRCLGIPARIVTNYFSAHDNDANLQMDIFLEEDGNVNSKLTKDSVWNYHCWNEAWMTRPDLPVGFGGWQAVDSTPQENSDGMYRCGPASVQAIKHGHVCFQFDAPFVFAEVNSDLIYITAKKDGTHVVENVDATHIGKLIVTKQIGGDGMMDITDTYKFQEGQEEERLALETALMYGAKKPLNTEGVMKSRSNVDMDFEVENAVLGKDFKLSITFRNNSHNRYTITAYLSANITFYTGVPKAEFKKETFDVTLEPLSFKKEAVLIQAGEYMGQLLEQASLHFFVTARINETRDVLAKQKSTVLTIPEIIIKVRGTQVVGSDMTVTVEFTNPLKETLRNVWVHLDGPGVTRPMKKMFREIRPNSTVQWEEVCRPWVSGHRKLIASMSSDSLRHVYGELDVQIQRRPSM
Summary of the method: (§1)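 Carboxyfluorescein-labeled peptide (2 μM solution, before mixing) in 50 mM Tris-HCl pH 7.5, 0.9% w/v NaCl, with Tween-20 to 0.1% final. Mixed with an equal volume of protein (FXIIIa, FXIII-A or FXIII-B) in the same buffer, 15 concentrations spanning 3.1 μM to 0.1 nM. After 20 min incubation, the mixture was loaded into glass capillaries and thermophoresis read three times per capillary.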

[2] = biological target: T2, Coagulation factor XIII B chain (Homo sapiens) (UniProt P05160); assay: Binding affinity to nonactivated recombinant F13B subunit (unknown origin) by microscale thermophoresis method; summary of the method: as §1
T2 sequence (whole entry): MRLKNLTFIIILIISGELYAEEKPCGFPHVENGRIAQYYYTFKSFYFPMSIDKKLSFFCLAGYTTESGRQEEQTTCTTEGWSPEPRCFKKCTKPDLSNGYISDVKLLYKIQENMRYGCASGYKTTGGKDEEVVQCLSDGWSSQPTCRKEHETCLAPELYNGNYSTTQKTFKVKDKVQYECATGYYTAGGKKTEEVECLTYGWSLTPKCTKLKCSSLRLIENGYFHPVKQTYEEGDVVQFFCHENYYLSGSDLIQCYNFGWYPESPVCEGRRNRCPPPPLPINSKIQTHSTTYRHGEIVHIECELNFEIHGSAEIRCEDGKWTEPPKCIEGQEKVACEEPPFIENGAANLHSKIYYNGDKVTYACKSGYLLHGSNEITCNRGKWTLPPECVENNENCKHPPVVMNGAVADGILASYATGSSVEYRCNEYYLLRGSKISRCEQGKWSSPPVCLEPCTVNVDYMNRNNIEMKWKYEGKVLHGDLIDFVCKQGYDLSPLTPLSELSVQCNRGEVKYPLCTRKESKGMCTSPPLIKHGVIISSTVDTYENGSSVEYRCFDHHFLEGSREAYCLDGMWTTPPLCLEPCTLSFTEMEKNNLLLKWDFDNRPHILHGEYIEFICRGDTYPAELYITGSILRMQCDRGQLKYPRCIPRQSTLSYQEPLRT

[3] = biological target: T3, Coagulation factor XIII A chain (Homo sapiens, UniProt P00488); assay: Binding affinity to recombinant F13A (unknown origin) by microscale thermophoresis method; summary of the method: as §1
T3 sequence (P00488 whole entry): T1 sequence (whole entry)

[4] = biological target: T3, Coagulation factor XIII A chain; assay: Inhibition of recombinant F13a (unknown origin) using H-Tyr-Glu(pNA)-Val-Lys-Val-Ile-Gly-NH2 as substrate by chromogenic assay
[5] = biological target: T4, Protein-glutamine gamma-glutamyltransferase (Homo sapiens) (UniProt P21980); assay: Inhibition of human TGase-2 using fluorogenic FRET substrate at 10 uM
T4 sequence (whole entry): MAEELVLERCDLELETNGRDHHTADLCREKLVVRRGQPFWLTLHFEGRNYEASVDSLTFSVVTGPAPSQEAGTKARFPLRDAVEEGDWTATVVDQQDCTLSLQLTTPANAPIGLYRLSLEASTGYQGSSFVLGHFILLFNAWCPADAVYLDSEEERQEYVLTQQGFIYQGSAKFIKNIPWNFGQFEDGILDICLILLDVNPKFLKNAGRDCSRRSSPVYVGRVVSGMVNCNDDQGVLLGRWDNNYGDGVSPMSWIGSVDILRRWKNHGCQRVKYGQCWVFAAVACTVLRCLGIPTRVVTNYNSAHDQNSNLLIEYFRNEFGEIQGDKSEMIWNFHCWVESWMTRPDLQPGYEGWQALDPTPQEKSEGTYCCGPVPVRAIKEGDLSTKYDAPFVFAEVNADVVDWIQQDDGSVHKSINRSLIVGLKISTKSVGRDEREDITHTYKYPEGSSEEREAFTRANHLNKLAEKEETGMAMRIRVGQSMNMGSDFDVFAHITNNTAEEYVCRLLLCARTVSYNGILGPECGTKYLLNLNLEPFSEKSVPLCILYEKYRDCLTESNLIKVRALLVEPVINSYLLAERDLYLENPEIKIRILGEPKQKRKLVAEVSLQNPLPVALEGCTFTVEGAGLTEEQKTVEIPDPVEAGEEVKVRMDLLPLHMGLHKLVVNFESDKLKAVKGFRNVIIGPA

| Activity [1] | Activity [2] | Kd [3] | IC50 [4] | inhibition [5] | SMILES |
| --- | --- | --- | --- | --- | --- |
| inactive | inactive | 0.8 µM | – | – | CC[C@H](C)[C@H](NC(=O)[C@H](CC(=O)O)NC(=O)[C@H](CC(=O)O)NC(=O)[C@H](CCSC)NC(=O)[C@@H]1CCCN1C(=O)[C@H](CCCCN)NC(=O)[C@@H](NC(=O)[C@H](CC(C)C)NC(=O)[C@H](CCC(=O)O)NC(=O)[C@H](CO)NC(=O)[C@H](CCCNC(=N)N)NC(=O)[C@@H]1CCCN1C(=O)[C@H](CCCNC(=N)N)NC(=O)c1ccccc1-c1c2ccc(=O)cc-2oc2cc(O)ccc12)[C@@H](C)CC)C(=O)N[C@@H](Cc1ccc(O)cc1)C(=O)N[C@@H](CCC(N)=O)C(=O)N[C@@H](CCCNC(=N)N)C(=O)N1CCC[C@H]1C(=O)N[C@H](C(=O)N[C@@H](CCC(=O)O)C(=O)N[C@@H](Cc1ccccc1)C(=O)N1CCC[C@H]1C(=O)N[C@@H](CC(N)=O)C(=O)N[C@@H](CC(C)C)C(=O)N1CCC[C@H]1C(=O)N[C@@H](CC(C)C)C(=O)N[C@@H](CCCCN)C(=O)N1CCC[C@H]1C(=O)N[C@@H](CCCNC(=N)N)C(=O)N[C@@H](CCC(=O)O)C(=O)O)C(C)C (X1-RPRSELIKPMDDIYQRPVEFPNLPLKPRE-OH) |
| – | – | – | 1.9 µM | – | CC[C@H](C)[C@H](NC(=O)[C@H](CC(=O)O)NC(=O)[C@H](CC(=O)O)NC(=O)[C@H](CCSC)NC(=O)[C@@H]1CCCN1C(=O)[C@H](CCCCN)NC(=O)[C@@H](NC(=O)[C@H](CC(C)C)NC(=O)[C@H](CCC(=O)O)NC(=O)[C@@H](N)CO)[C@@H](C)CC)C(=O)N[C@@H](Cc1ccc(O)cc1)C(=O)N[C@@H](CCC(N)=O)C(=O)N[C@@H](CCCNC(=N)N)C(=O)N1CCC[C@H]1C(=O)N[C@H](C(=O)N[C@@H](CCC(=O)O)C(=O)N[C@@H](Cc1ccccc1)C(=O)N1CCC[C@H]1C(=O)N[C@@H](CC(N)=O)C(=O)N[C@@H](CC(C)C)C(=O)N1CCC[C@H]1C(=O)N[C@@H](CC(C)C)C(=O)O)C(C)C (H-SELIKPMDDIYQRPVEFPNLPL-OH) |
| inactive | inactive | – | 2.2 µM | < 10% | CC[C@H](C)[C@H](NC(=O)[C@H](CC(=O)O)NC(=O)[C@H](CC(=O)O)NC(=O)[C@H](CCSC)NC(=O)[C@@H]1CCCN1C(=O)[C@H](CCCCN)NC(=O)[C@@H](NC(=O)[C@H](CC(C)C)NC(=O)[C@H](CCC(=O)O)NC(=O)[C@H](CO)NC(=O)[C@H](CCCNC(=N)N)NC(=O)[C@@H]1CCCN1C(=O)[C@@H](N)CCCNC(=N)N)[C@@H](C)CC)C(=O)N[C@@H](Cc1ccc(O)cc1)C(=O)N[C@@H](CCC(N)=O)C(=O)N[C@@H](CCCNC(=N)N)C(=O)N1CCC[C@H]1C(=O)N[C@H](C(=O)N[C@@H](CCC(=O)O)C(=O)N[C@@H](Cc1ccccc1)C(=O)N1CCC[C@H]1C(=O)N[C@@H](CC(N)=O)C(=O)N[C@@H](CC(C)C)C(=O)N1CCC[C@H]1C(=O)N[C@@H](CC(C)C)C(=O)N[C@@H](CCCCN)C(=O)N1CCC[C@H]1C(=O)N[C@@H](CCCNC(=N)N)C(=O)N[C@@H](CCC(=O)O)C(=O)O)C(C)C (H-RPRSELIKPMDDIYQRPVEFPNLPLKPRE-OH) |
| inactive | inactive | – | 1.7 µM | – | CC[C@H](C)[C@H](NC(=O)[C@H](CC(=O)O)NC(=O)[C@H](CC(=O)O)NC(=O)[C@H](CCSC)NC(=O)[C@@H]1CCCN1C(=O)[C@H](CCCCN)NC(=O)[C@@H](NC(=O)[C@H](CC(C)C)NC(=O)[C@H](CCC(=O)O)NC(=O)[C@H](CO)NC(=O)[C@H](CCCNC(=N)N)NC(=O)[C@@H]1CCCN1C(=O)[C@H](CCCNC(=N)N)NC(=O)[C@H](CS)NC(=O)[C@H](CCC(N)=O)NC(=O)[C@@H]1CCCN1C(=O)[C@@H](NC(=O)[C@H](Cc1ccccc1)NC(=O)[C@H](C)N)[C@@H](C)CC)[C@@H](C)CC)C(=O)N[C@@H](Cc1ccc(O)cc1)C(=O)N[C@@H](CCC(N)=O)C(=O)N[C@@H](CCCNC(=N)N)C(=O)N1CCC[C@H]1C(=O)N[C@H](C(=O)N[C@@H](CCC(=O)O)C(=O)N[C@@H](Cc1ccccc1)C(=O)N1CCC[C@H]1C(=O)N[C@@H](CC(N)=O)C(=O)N[C@@H](CC(C)C)C(=O)N1CCC[C@H]1C(=O)N[C@@H](CC(C)C)C(=O)N[C@@H](CCCCN)C(=O)N1CCC[C@H]1C(=O)N[C@@H](CCCNC(=N)N)C(=O)N[C@@H](CCC(=O)O)C(=O)O)C(C)C (H-AFIPQCRPRSELIKPMDDIYQRPVEFPNLPLKPRE-OH) |
| inactive | inactive | < 0.1 µM | – | – | CC[C@H](C)[C@H](NC(=O)CNC(=O)[C@H](CCC(N)=O)NC(=O)[C@H](Cc1cnc[nH]1)NC(=O)[C@H](Cc1c[nH]c2ccccc12)NC(=O)[C@H](CCC(=O)O)NC(=O)[C@H](CCCCN)NC(=O)[C@H](CS)NC(=O)[C@@H]1CCCN1C(=O)[C@H](CC(C)C)NC(=O)[C@H](CC(C)C)NC(=O)[C@H](CCCCN)NC(=O)c1ccccc1-c1c2ccc(=O)cc-2oc2cc(O)ccc12)C(=O)N1CCC[C@H]1C(=O)N[C@@H](CC(N)=O)C(=O)N1CCC[C@H]1C(=O)N[C@@H](CCCNC(=N)N)C(=O)N[C@@H](CS)C(=O)N[C@@H](Cc1c[nH]c2ccccc12)C(=O)N[C@@H](CS)C(=O)NCC(=O)N[C@@H](C)C(=O)N[C@@H](CC(=O)O)C(=O)N[C@@H](CC(C)C)C(=O)N[C@@H](CCC(=O)O)C(=O)N[C@@H](CS)C(=O)N[C@@H](C)C(=O)N[C@@H](CCC(N)=O)C(=O)N[C@@H](CC(=O)O)C(=O)N[C@@H](CCC(N)=O)C(=O)N[C@@H](Cc1ccc(O)cc1)C(=O)N[C@@H](CS)C(=O)N[C@@H](C)C(=O)N[C@@H](Cc1ccccc1)C(=O)N[C@H](C(=O)N1CCC[C@H]1C(=O)N[C@@H](CCC(N)=O)C(=O)N[C@@H](CS)C(=O)O)[C@@H](C)CC (X1-KLLPCKEWHQGIPNPRCWCGADLECAQDQYCAFIPQC-OH) |
